What was measured:
Assay in all cases: Fluorescence quenching binding assay, NADPH-free apoenzyme
wild-type EryKR3^0 = target: T1, wild-type EryKR3^0 (Saccharopolyspora erythraea, UniProt Q03132)
T1 sequence (Q03132 1132-1297 limits assumed): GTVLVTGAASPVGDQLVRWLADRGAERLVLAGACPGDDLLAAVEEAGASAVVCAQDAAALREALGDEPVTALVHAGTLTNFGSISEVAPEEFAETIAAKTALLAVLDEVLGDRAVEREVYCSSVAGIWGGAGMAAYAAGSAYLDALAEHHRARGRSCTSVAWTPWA
Summary of the method: (§1)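 Cofactor removed by dialysis, 36 h, against 50 mM potassium phosphate pH 7.5 with 1 M KBr, 5 mM EDTA and 10% glycerol, then 36 h into 50 mM sodium phosphate pH 7.5 with 10% glycerol. Apoenzyme (1 μM) titrated with (±)-2-methyl-3-ketopentanoyl-SNAC (0–50 mM final), 20 min at room temperature. Fluorescence read at pH 7.2 and 30 °C (ex 280, em 338 nm). Quenching (Fapo−Fobs) fitted to a one-site saturation model for Kd.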

wild-type PicKR3^0 = target: T2, wild-type PicKR3^0 (Streptomyces venezuelae, UniProt Q9ZGI4)
T2 sequence (Q9ZGI4 1150-1343 limits assumed): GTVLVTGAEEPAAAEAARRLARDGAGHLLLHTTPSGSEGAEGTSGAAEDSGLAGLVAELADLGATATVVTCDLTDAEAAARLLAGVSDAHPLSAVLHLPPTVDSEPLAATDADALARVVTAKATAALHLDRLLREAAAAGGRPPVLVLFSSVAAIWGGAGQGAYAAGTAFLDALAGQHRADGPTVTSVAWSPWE
Summary of the method: as §1

wild-type EryKR1 = wild-type EryKR1 (Saccharopolyspora erythraea, UniProt Q03131)
wild-type EryKR1, sequence (Q03131 1613-1790 limits assumed): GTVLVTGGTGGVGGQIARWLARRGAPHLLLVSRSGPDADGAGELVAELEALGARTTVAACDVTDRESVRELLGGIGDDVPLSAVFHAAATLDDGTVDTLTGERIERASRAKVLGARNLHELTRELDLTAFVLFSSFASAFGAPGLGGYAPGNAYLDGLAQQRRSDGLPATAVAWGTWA
Summary of the method: as §1

Structure (SMILES): CCC(=O)C(C)C(=O)SCCNC(C)=O (racemic) [compound 1, (±)-2-methyl-3-ketopentanoyl-N-acetycysteamine (SNAC) thioester]
- Kd (wild-type EryKR3^0): 8 ± 0.4 mM
- Kd (wild-type PicKR3^0): 5 ± 0.3 mM
- Kd (wild-type EryKR1): 7.7 ± 0.4 mM

Reference: publication PMC4775309 (Biochemistry, 2016)
